Measurements: ChEMBL document CHEMBL1131564, “Potent and selective ligands for the dopamine transporter (DAT): structure-activity relationship studies of novel 4-[2-(diphenylmethoxy)ethyl]-1-(3-phenylpropyl)piperidine analogues” (J Med Chem, 1998)

Assays:
[1] = target: Sodium-dependent dopamine transporter (Rattus norvegicus, UniProt P23977); experiment: Inhibitory activity against dopamine transporter (DAT) labeled with [3H]WIN-35428 in rat brain striatal membrane.; type: cell membranes
[2] = target: Sodium-dependent serotonin transporter (Rattus norvegicus, UniProt P31652); experiment: Inhibitory activity against serotonin transporter (SERT) labeled with [3H]-citalopram in rat brain striatal membrane.; type: cell membranes
[3] = test system: Monoamine transporters; serotonin & dopamine; experiment: Ratio between the IC50 values of SERT and DAT; type: protein assay
How it was run: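 Selectivity ratio: SERT IC50 ([3H]citalopram) divided by DAT IC50 ([3H]WIN 35,428). Both IC50s come from binding in male Sprague–Dawley rat striatal membranes under identical conditions, each by nonlinear curve fitting of at least five concentrations, three independent experiments in triplicate.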

Chain of Sodium-dependent dopamine transporter (P23977 whole entry): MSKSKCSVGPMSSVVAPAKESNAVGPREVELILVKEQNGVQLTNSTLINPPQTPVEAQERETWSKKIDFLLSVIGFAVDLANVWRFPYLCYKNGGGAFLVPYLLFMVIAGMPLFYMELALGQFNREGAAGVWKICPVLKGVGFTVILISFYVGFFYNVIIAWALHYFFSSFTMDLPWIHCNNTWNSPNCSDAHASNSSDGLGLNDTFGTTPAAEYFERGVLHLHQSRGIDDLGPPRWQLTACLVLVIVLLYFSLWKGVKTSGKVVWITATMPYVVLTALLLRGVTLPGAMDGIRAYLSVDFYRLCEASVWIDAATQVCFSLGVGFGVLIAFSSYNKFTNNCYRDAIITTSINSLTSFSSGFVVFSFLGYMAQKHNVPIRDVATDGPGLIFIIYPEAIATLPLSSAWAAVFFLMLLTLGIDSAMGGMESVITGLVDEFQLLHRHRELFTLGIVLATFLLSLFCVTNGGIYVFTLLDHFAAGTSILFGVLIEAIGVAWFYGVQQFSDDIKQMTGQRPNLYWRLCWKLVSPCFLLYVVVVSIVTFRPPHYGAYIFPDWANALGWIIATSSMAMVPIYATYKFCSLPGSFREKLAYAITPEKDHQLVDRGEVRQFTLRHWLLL
Chain of Sodium-dependent serotonin transporter (P31652 whole entry): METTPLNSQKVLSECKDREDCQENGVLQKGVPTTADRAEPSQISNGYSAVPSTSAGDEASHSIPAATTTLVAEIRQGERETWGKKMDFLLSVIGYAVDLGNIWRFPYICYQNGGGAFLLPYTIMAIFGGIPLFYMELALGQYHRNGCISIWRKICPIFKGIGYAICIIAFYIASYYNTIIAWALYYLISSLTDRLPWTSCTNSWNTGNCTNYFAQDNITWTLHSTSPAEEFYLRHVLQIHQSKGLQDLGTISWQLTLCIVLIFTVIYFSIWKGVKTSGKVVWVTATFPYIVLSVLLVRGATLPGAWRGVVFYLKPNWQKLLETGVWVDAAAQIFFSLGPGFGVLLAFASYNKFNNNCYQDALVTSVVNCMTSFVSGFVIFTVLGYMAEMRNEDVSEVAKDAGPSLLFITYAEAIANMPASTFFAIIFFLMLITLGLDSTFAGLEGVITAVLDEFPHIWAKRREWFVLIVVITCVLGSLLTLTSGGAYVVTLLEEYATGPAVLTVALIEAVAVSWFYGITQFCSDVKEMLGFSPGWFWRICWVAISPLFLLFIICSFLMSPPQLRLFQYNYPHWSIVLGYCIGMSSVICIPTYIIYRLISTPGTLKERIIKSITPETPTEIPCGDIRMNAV

Row | Structure (SMILES) | IC50 [1] [µM] | IC50 [2] [µM] | Ratio [3]
1 | c1ccc(CCCN2CCC(CCOC(c3ccccc3)c3cccs3)CC2)cc1 (configuration not stated) | 0.006 | 0.18 | 30
2 | Fc1ccc(C(OCCC2CCN(CC=Cc3ccccc3)CC2)c2ccc(F)cc2)cc1 | 0.0414 | 0.271 | 6.5
3 | C(=Cc1cccs1)CN1CCC(CCOC(c2ccccc2)c2ccccc2)CC1 | 0.0098 | 0.291 | 29.6
4 | Fc1ccc(CCCN2CCC(CCOC(c3ccccc3)c3ccccc3)CC2)cc1 | 0.0066 | 0.223 | 33.8
5 | Fc1ccc(C(OCCC2CCN(CCCc3ccccc3)CC2)c2cccs2)cc1 (configuration not stated) | 0.0117 | 0.0857 | 7.3
6 | c1ccc(C(OCCC2CCN(CCCc3cccnc3)CC2)c2ccccc2)cc1 | 0.0299 | 0.194 | 6.5
7 | Fc1ccc(C=CCN2CCC(CCOC(c3ccc(F)cc3)c3ccc(F)cc3)CC2)cc1 | 0.0151 | 0.0758 | 5
8 | C(=Cc1ccccc1)CN1CCC(CCOC(c2ccccc2)c2ccccc2)CC1 | 0.0101 | 0.232 | 22.9
9 | Fc1ccc(C=CCN2CCC(CCOC(c3ccccc3)c3ccccc3)CC2)cc1 | 0.0108 | 0.205 | 19
